GSK3B inh – human GSK3beta kinase inhibition; P49841; GST-GSK3beta kinase, ADP-Glo luminescence, 60 min; stronger effect = lower value; activity score (negative = inhibition), % at 10 µM; 300,000 compounds, 0.038% hits;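 active = more than half of replicate wells score below -50%, meaning over 50% inhibition versus plate controls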;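 note: 0% = median DMSO wells and -100% = median GW8510 positive control wells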
Target sequence (P49841 whole entry, looked up): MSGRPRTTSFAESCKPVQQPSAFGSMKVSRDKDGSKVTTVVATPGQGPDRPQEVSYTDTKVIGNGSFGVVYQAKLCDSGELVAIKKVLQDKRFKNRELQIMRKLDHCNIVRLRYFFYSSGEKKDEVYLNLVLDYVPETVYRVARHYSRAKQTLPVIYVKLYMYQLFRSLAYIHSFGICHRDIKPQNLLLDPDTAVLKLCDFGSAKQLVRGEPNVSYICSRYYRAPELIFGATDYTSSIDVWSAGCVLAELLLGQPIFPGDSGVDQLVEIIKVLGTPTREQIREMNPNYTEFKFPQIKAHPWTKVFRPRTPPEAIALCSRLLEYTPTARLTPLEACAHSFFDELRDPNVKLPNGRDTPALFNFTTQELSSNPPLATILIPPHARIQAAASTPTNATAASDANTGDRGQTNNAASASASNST
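Test system – GST-tagged human GSK3beta kinase, cell-free · Incubation – 60 min enzyme reaction, room temperature · Signal – ADP-Glo luminescence · Also added – peptide substrate and ATP at 25 µM · Controls – DMSO neutral wells and GW8510 at 20 µM as positive · Buffer or medium – Tris/MgCl2 kinase buffer · Measure – Luminescence-derived activity versus plate DMSO and GW8510 wells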
Env fusion inh – blocks HIV Env-driven cell-cell fusion. inhibition, % at 12.3 µM. HeLa-JRFL Env/CEM21 cell fusion, luciferase. 360,000 compounds, 1.1% hits;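 active = mean replicate inhibition score of at least 50 and every replicate individually at or above 50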;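 note: 0% = plate neutral controls and 100% = maraviroc near 300 nM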
CDK5 p35 inh – inhibitors of human CDK5/p35 kinase | Q00535+Q15078 | Recombinant CDK5/p35, ADP-Glo luminescence, 60 min | inhibition, % at 10 µM | 330,000 compounds, 0.01% hits | AID 488839;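 active = highest replicate inhibition of at least 50% and at least 75% of replicates reaching 50%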;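 note: plate controls were DMSO neutral control for no effect and GW8510 at 10 µM for full effect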
GSK3 alpha inh – human GSK-3 alpha kinase inhibition. P49840. ADP-Glo luminescence, 60 min. inhibition, % at 10 µM. 320,000 compounds, 0.1% hits;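 active = more than half of replicates show inhibition above 20%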;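 note: GST-tagged GSK-3 alpha with peptide substrate and 25 µM ATP; 0% = DMSO neutral wells and 100% = GW8510 positive control wells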
STK33 inh – inhibitors of human STK33 kinase | inhibition, % at 10 µM | purified STK33, MBP phosphorylation, ADP-Glo luminescence | Q9BYT3 | 320,000 compounds, 0.073% hits;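 active = inhibition at or above 25%, using the most active replicate where run in duplicate; inactive = inhibition below 25%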
GSIS activator – GLuc luminescence reporter in INS-1E cells, primary screen for activators of glucose-dependent secretion of insulin; INS-1E GLuc reporter insulin secretion, 2-3 h; activation, % at 16.6 µM; 370,000 compounds, 0.61% hits; AID 743287;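 active = lowest replicate activation of at least 40%, so every replicate reaches that level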;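 note: 0% = median of neutral control wells and 100% = median of IBMX positive control wells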
The depositor's hits bear a star; i = inactive; / = no result shown; [ ] = dose if it differs, or a comment. The list is not random: actives were taken first. Their share in the collection is about 1.4%.

SMILES | GSK3B inh | Env fusion inh | CDK5 p35 inh | GSK3 alpha inh | STK33 inh | GSIS activator
COc1cc(C2N(C)CCC3(OCCO3)C2(C)C)cc(OC)c1OC (configuration not stated) | 1 | -30 | 0 | -1 | -2 | 48*
Cc1ccc(Cn2c(N)nc3ccccc32)cc1 | / | 59* | -2 | -2 | 0 | -3
Cc1cc(C)n2nc(-c3ccc(F)cc3)cc2n1 | / | -228 | / | / | / | 0
CCOC(=O)CSc1nc2ccsc2c(=O)n1C1CCN(C(=O)OCC)CC1 | 3 | / | -2 | 16 | 17 | -34
CCN(CC)S(=O)(=O)c1ccc(NC2c3ccccc3C(=O)N2Cc2ccc3c(c2)OCO3)cc1 (configuration not stated) | 0 | 67* | 0 | -1 | -1 | -23
C[C@@H]1CN([C@H](C)CO)C(=O)Cc2cc(NC(=O)CCCCCC(=O)Nc3ccccc3N)ccc2O[C@@H]1CN(C)Cc1ccc(Oc2ccccc2)cc1 | / | 56*[16.7 µM] | / | / | / | 8
CCC(=O)N(C)C[C@H]1Oc2ncc(-c3ccccc3F)cc2C(=O)N([C@H](C)CO)C[C@@H]1C | / | -3[16.7 µM] | / | / | / | 3
CCCN1[C@@H]2c3ccc(-c4ccccc4)c(=O)n3C[C@H]1[C@H](CO)[C@H]2C(=O)NCCCN1CCOCC1 | / | / | / | / | / | 1
COc1ccc(C(=O)C/C(=C\C(=O)c2ccc(C)cc2)c2ccccc2)cc1 | 4 | 103* | 3 | -1 | -2 | /
Cn1c(Cl)c(/C=N/OC(=O)C2CC2)c2ccccc21 | 6 | -1 | 1 | -1 | 0 | -10
COC(=O)c1ccc(C)c(-n2c(=O)n(Cc3ccccc3)c(=O)c3[nH]cnc32)c1 | 1 | 7 | 2 | -3 | -2 | 44*
CC(C)CNC(=O)COC(=O)c1ccccc1SCC(=O)NCC(C)C | 2 | 2 | 0 | -9 | 0 | -5
C[C@@]12CC(=O)NC1N(C(=O)c1cccc(C(F)(F)F)c1)C(c1ccccc1O)C2 (some centres not stated) | 2 | 105* | 0 | -6 | -1 | /
O=C1c2ccccc2C(=O)C1c1ccncc1 | -4 | / | 1 | 4 | 23 | /
CC(C)NC(=O)Nc1ccc2c(c1)C(=O)N([C@H](C)CO)C[C@@H](C)[C@@H](CN(C)S(=O)(=O)c1ccc(Cl)cc1)OCCCC[C@@H](C)O2 | / | 14[16.7 µM] | / | / | / | -34
CCCCNC(=S)N1CCn2cccc2C1c1ccc(F)cc1 (configuration not stated) | 0 | 58* | 2 | -1 | 0 | 9
O=C(OC(C(=O)NCc1ccccc1)c1ccco1)c1ccccc1 (configuration not stated) | / | 2[16.7 µM] | / | / | / | /
CO[C@@H]1CN(C)C(=O)c2cc(NC(=O)c3ccccc3F)ccc2OC[C@H](C)NC[C@H]1C | / | -23[16.7 µM] | / | / | / | -3
CNC[C@@H]1Oc2c(NS(=O)(=O)c3ccc(C)cc3)cccc2C(=O)N([C@@H](C)CO)C[C@@H]1C | / | / | / | / | / | 20
CCCCOC(=O)c1cc(-c2ccc(/C=N/n3cnnc3)o2)ccc1Cl | -6 | -18 | 2 | -2 | 0 | 58*
Cc1c(CNCCc2ccccc2Cl)c(C(=O)O)c(C)n1-c1ccccc1 | 1 | 57* | -3 | -4 | 2 | -1
C[C@@H]1CN([C@@H](C)CO)C(=O)c2cc(C3=CCCCC3)cnc2O[C@H]1CN(C)C(=O)Cc1cccnc1 | / | -31[16.7 µM] | / | / | / | -2
Cc1ccc(S(=O)(=O)NCc2ccncc2)cc1C | 1 | -1 | 2 | -3 | -1 | -37
COc1ccc(-c2nc3cc(NC(=O)Cc4ccc(OC)c(OC)c4)ccc3o2)cc1 | -4 | 63* | -2 | -3 | -1 | /
COc1ccc(NC(=O)c2ccc3c(c2)N(C)CCS3)cc1 | 15 | -119 | -1 | 0 | -1 | 27
SMILES | GSK3B inh | Env fusion inh | CDK5 p35 inh | GSK3 alpha inh | STK33 inh | GSIS activator
CC1CCc2c(sc(NC(=O)CSc3ncn[nH]3)c2C#N)C1 (configuration not stated) | -2 | 65* | -1 | 1 | 6 | 13
COc1ccc(C(=O)OCC(=O)c2c(N)n(C)c(=O)n(C)c2=O)c(OC)c1OC | / | 3 | 0 | -1 | 0 | 45*
O=C(CN(Cc1ccccc1F)S(=O)(=O)c1ccc(Cl)cc1)NCCC1=CCCCC1 | 0 | 69* | 0 | -1 | 0 | /
O=C(Nc1ccncc1)c1ccc(Cl)c(S(=O)(=O)N2CCc3ccccc32)c1 | 1 | 90* | 0 | -1 | -1 | -18
C[C@H]1CN([C@@H](C)CO)C(=O)Cc2cc(NC(=O)C3CC3)ccc2O[C@H]1CN(C)C(=O)Nc1cccc2ccccc12 | / | 1[16.7 µM] | / | / | / | 3
COc1ccc(NC(=O)N(C)C[C@H]2Oc3c(NC(=O)C4CC4)cccc3C(=O)N([C@H](C)CO)C[C@H]2C)cc1 | / | -54[16.7 µM] | / | / | / | 27
CN1CCN(C(=O)C[C@@H]2C=C[C@H](NC(=O)Cc3ccccn3)[C@@H](CO)O2)CC1 | / | -16[16.7 µM] | / | / | / | 3
O=S(=O)(NCC[C@@H]1CC[C@@H](NS(=O)(=O)c2ccccc2Cl)[C@H](CO)O1)c1ccc(Cl)cc1 | / | 57*[16.7 µM] | / | / | / | -22
CCCCCCCCN1C(=O)[C@H](CC(=O)NCc2ccc(OC)c(OC)c2)C[C@@]2(C(=O)OCC)CCCC=C12 | / | 70* | / | / | / | 17
COc1ccc(S(=O)(=O)N(C)C[C@@H]2Oc3c(NC(=O)Nc4ccc(F)cc4)cccc3C(=O)N([C@H](C)CO)C[C@@H]2C)cc1 | / | 19[16.7 µM] | / | / | / | -10
COc1cc2cc(CCO)oc(=O)c2cc1OC | / | 65* | 4 | -1 | 1 | 31
CCCCCC(O)(c1ccc(OC)cc1)C(CN1CCOCC1)c1ccccc1 (configuration not stated) | 1 | 44 | 1 | 1 | 1 | -12
Cc1cccc(NCc2ccccc2)c1 | 0 | -15 | -8 | 0 | -1 | 95*
Cc1sc2ncnc(Sc3nnnn3-c3ccc(Cl)cc3)c2c1C | 0 | 50* | 1 | -2 | -1 | /
C[C@H](CO)N1C[C@H](C)[C@@H](CN(C)Cc2ccccc2)Oc2cc(C3=CCCC3)ccc2S1(=O)=O | / | 55*[16.7 µM] | / | / | / | 3
N#CC1=C(N)OC2=C(C(=O)CC(c3ccccc3)C2)C1c1ccoc1 (configuration not stated) | 0 | / | -7 | 1 | -1 | 37
NC(=O)c1sc2nc(-c3ccco3)ccc2c1N | -9 | / | 1 | 13 | 27* | 21
O=C(OCC(=O)N1CCN(c2ccccc2)CC1)c1cccc([N+](=O)[O-])c1 | 0 | 71* | -11 | 0 | -3 | -6
O=C(O)c1ccccc1C(=O)N1CCc2c([nH]c3ccccc23)C1C(F)(F)F (configuration not stated) | 0 | -3 | / | 0 | 0 | -18
CCC(=O)Nc1ccc2c(c1)OC[C@H](C)N(CC1CC1)C[C@@H](C)[C@H](OC)CN(C)C2=O | / | / | / | / | / | 0
